We go through 41 compounds from ChEMBL document CHEMBL3244301, “Novel analgesic-antiinflammatory salicylates” (J Med Chem, 1978).

Molecules are shown by their SMILES. ≈ marks a conversion by molar mass, not a printed value. Calls of active or inactive are those of the source. No cut-off for these calls is given here.

The first data set deals with Rattus norvegicus. The experiment in a line: Analgesic activity in po dosed rat assessed as inhibition of adjuvant-induced arthritis pain.
Conditions: not given
Type of data set: functional.
On to `CC1=C(CC(=O)O)c2cc(F)ccc2/C1=C\c1ccc([S+](C)[O-])cc1` (centres undefined) [SULINDAC], for which the ED50 came out at 0.55 mg/kg.
On to `CC(=O)Oc1ccccc1C(=O)O` [ASPIRIN], for which the ED50 was 78 mg/kg.
As for `O=C(O)c1cc(-c2ccc(F)cc2F)ccc1O` [DIFLUNISAL], the ED50 came to 10.4 mg/kg.
Turning to `CC(=O)Oc1ccc(-c2ccc(F)cc2)cc1C(=O)O` [FLUFENISAL], the ED50 is 40 mg/kg.
In the case of `CC(C)Cc1ccc(C(C)C(=O)O)cc1` (centres undefined) [IBUPROFEN], the ED50 stood at 28 mg/kg.
With `COc1ccc2c(c1)c(CC(=O)O)c(C)n2C(=O)c1ccc(Cl)cc1` [INDOMETHACIN], the ED50 was 0.27 mg/kg.

Another data set relates to Rattus norvegicus. The experiment in a line: Toxicity in po dosed rat assessed as gastric hemorrhage. Type of data set: organism-based, Stomach. The settings on record: in vivo.
In the case of `CC1=C(CC(=O)O)c2cc(F)ccc2/C1=C\c1ccc([S+](C)[O-])cc1` (centres undefined) [SULINDAC], the ED50 is 27 mg/kg.
Consider `CC(=O)Oc1ccccc1C(=O)O` [ASPIRIN], for which the ED50 turned out to be 81 mg/kg.
Turning to `CC(=O)Oc1ccc(-c2ccc(F)cc2)cc1C(=O)O` [FLUFENISAL], the ED50 was more than 512 mg/kg.
For the compound `CC(C)Cc1ccc(C(C)C(=O)O)cc1` (centres undefined) [IBUPROFEN], the ED50 was less than 16 mg/kg.
In the case of `COc1ccc2c(c1)c(CC(=O)O)c(C)n2C(=O)c1ccc(Cl)cc1` [INDOMETHACIN], the ED50 amounted to 5.4 mg/kg.

In the next data set the test system is Rattus norvegicus. The experiment in a line: Analgesic activity in po dosed rat assessed as inhibition of yeast-induced inflammatory pain. In kind it is functional.
Conditions: not given
For the compound `CC1=C(CC(=O)O)c2cc(F)ccc2/C1=C\c1ccc([S+](C)[O-])cc1` (centres undefined) [SULINDAC], the ED50 stood at 1.7 mg/kg.
The same measure, in the same setting: the value for `CC(=O)Oc1ccccc1C(=O)O` [ASPIRIN] was 87 mg/kg.
Same read-out and setting: in the case of `O=C(O)c1cc(-c2ccc(F)cc2F)ccc1O` [DIFLUNISAL] it was 4.6 mg/kg; in that of `CC(=O)Oc1ccc(-c2ccc(F)cc2)cc1C(=O)O` [FLUFENISAL], 35 mg/kg; in that of `CC(C)Cc1ccc(C(C)C(=O)O)cc1` (centres undefined) [IBUPROFEN], 2.6 mg/kg.
Same read-out and setting: the value for `COc1ccc2c(c1)c(CC(=O)O)c(C)n2C(=O)c1ccc(Cl)cc1` [INDOMETHACIN] was 2.2 mg/kg.

A further data set deals with Rattus norvegicus. The data set can be described thus: Antiinflammatory activity against carrageenan-induced foot edema in rat at 400 mg/kg administered via gastric gavage. In kind it is functional, organism-based. More on the design: dose 400 mg/kg.
Conditions: not given
In outline: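 Carrageenan-induced foot edema in rats. Drugs were given as an aqueous suspension by gastric gavage to six rats at each dose level.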
Turning to `Cc1cc(-c2ccc(O)c(C(=O)O)c2)ccc1F`, the result was inactive.
Take `O=C(O)c1c(O)cccc1-c1ccccc1`: the result was inactive.
With `O=C(O)c1ccc(C(F)(F)F)cc1O`, the result was inactive.
Regarding `O=C(O)c1cc(-c2ccccc2)c(Cl)cc1O`, the result was inactive.
Regarding `O=C(O)c1cccc(-c2ccc(Cl)cc2)c1O`, the outcome was inactive.
Same read-out and setting: the value for `CCCc1cc(-c2ccc(F)cc2)cc(C(=O)O)c1O` was “inactive”.
For `O=C(O)c1cc(C2CCCCC2)ccc1O`, the result was inactive.
As to `O=C(O)c1c(O)cccc1F`, the result was inactive.
On the same count and under the same terms, in the case of `COc1cc(-c2ccc(O)c(C(=O)O)c2)ccc1F` it was “inactive”.

Test system in the next data set: not listed separately
The data set can be described thus: Plasma concentration in human at 500 mg, po after 2 hrs.
Conditions: not given
Compound `O=C(O)c1cc(-c2ccc(F)cc2F)ccc1O` [DIFLUNISAL] had a concentration at 2 h of 99 µg/mL.

The subject of another data set is Canis familiaris. The experiment in a line: Analgesic activity in po dosed dog knee joint pain model. Type of data set: functional. The settings on record: Canis lupus familiaris.
Consider `CC1=C(CC(=O)O)c2cc(F)ccc2/C1=C\c1ccc([S+](C)[O-])cc1` (centres undefined) [SULINDAC], for which the ED50 amounted to 45 mg/kg.
Turning to `CC(=O)Oc1ccccc1C(=O)O` [ASPIRIN], the ED50 was determined as 68 mg/kg.
Turning to `O=C(O)c1cc(-c2ccc(F)cc2F)ccc1O` [DIFLUNISAL], the ED50 was determined as 24 mg/kg.
Regarding `COc1ccc2c(c1)c(CC(=O)O)c(C)n2C(=O)c1ccc(Cl)cc1` [INDOMETHACIN], the ED50 was found to be 1.7 mg/kg.

The test system of another data set is Rattus norvegicus. The experiment in a line: Toxicity in rat assessed as gastric hemorrhage at 256 mg/kg, po. In kind it is organism-based, Stomach. More on the design: dose 256 mg/kg, route oral. The note with it: in vivo.
For the compound `O=C(O)c1cc(-c2ccc(F)cc2F)ccc1O` [DIFLUNISAL], the Activity entry is “Non-toxic”.

Test system in another data set: not listed separately
The experiment in a line: Plasma concentration in human at 250 mg, po after 2 hrs.
Conditions: not given
In turn, `O=C(O)c1cc(-c2ccc(F)cc2F)ccc1O` [DIFLUNISAL] had a concentration at 2 h of 30 µg/mL.

Test system in a further data set: not listed separately
The data set can be described thus: Drug excretion in human urine after 96 hrs. In kind it is ADME, tissue-based. The note with it: read-out: Drug excretion.
Consider `O=C(O)c1cc(-c2ccc(F)cc2F)ccc1O` [DIFLUNISAL], for which the dose excreted at 96 h worked out at 95%.

A further data set addresses Cyclooxygenase (Homo sapiens) (UniProt P35354+P23219).
Test: not given
Conditions: not given
In the case of `CC1=C(CC(=O)O)c2cc(F)ccc2/C1=C\c1ccc([S+](C)[O-])cc1` (centres undefined) [SULINDAC], the ED50 entry was “inactive”.
As to `CC(=O)Oc1ccccc1C(=O)O` [ASPIRIN], the ED50 worked out at 13 mg/L (≈ 72.2 µM).
Turning to `O=C(O)c1cc(-c2ccc(F)cc2F)ccc1O` [DIFLUNISAL], the ED50 was found to be 0.6 mg/L (≈ 2.4 µM).
Turning to `CC(=O)Oc1ccc(-c2ccc(F)cc2)cc1C(=O)O` [FLUFENISAL], the ED50 stood at 10 mg/L (≈ 36.5 µM).

For another data set, the system named is Rattus norvegicus. The experiment in a line: Toxicity in po dosed rat assessed as intestinal perforating ulcer. In kind it is organism-based. The settings on record: in vivo.
Turning to `CC1=C(CC(=O)O)c2cc(F)ccc2/C1=C\c1ccc([S+](C)[O-])cc1` (centres undefined) [SULINDAC], the ED50 came to 69 mg/kg.
`O=C(O)c1cc(-c2ccc(F)cc2F)ccc1O` [DIFLUNISAL]: the ED50 was determined as 520 mg/kg.
The same measure, in the same setting: the value for `CC(=O)Oc1ccc(-c2ccc(F)cc2)cc1C(=O)O` [FLUFENISAL] was more than 512 mg/kg; that for `CC(C)Cc1ccc(C(C)C(=O)O)cc1` (centres undefined) [IBUPROFEN] was less than 256 mg/kg.
The same measure, in the same setting: the value for `COc1ccc2c(c1)c(CC(=O)O)c(C)n2C(=O)c1ccc(Cl)cc1` [INDOMETHACIN] was 5.2 mg/kg.

The test system of another data set is Rattus norvegicus. The data set can be described thus: Toxicity in rat assessed as intestinal perforating ulcer at 1024 mg/kg, po. Further details: dose 1024 mg/kg, route oral. The note with it: in vivo. In kind it is organism-based.
`CC(=O)Oc1ccccc1C(=O)O` [ASPIRIN]: the Activity result is “Non-toxic”.

The test system of the next data set is Rattus norvegicus. The experiment in a line: Antiinflammatory activity against carrageenan-induced foot edema in rat administered via gastric gavage. Type of data set: functional. The note with it: po. In outline:
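Rats, six per dose level, received drug as an aqueous suspension by gastric gavage before carrageenan-induced foot edema was measured. The highest dose given was 400 mg/kg.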
For orientation: The carrageenan paw model is a standard test of acute inflammation.
For the compound `O=C(O)c1ccc(-c2ccc(F)cc2)cc1O`, the ED50 turned out to be 400 mg/kg.
In the case of `O=C(O)c1ccc(-c2ccccc2)cc1O`, the ED50 was found to be 150 mg/kg.
The compound `O=C(O)c1ccccc1O` [SALICYLIC ACID] gave an ED50 of 77 mg/kg.
Take `O=C(O)c1cc(-c2ccccc2F)ccc1O`: the ED50 was 20 mg/kg.
In the case of `Cc1cc(-c2ccccc2)cc(C(=O)O)c1O`, the ED50 came out at 60 mg/kg.
`O=C(O)c1cc(-c2ccc(Cl)cc2)ccc1O`: the ED50 was 24 mg/kg.
Same read-out and setting: in the case of `O=C(O)c1cc(F)ccc1O` it was 120 mg/kg.
`CC(=O)Oc1ccccc1C(=O)O` [ASPIRIN] had an ED50 of 89 mg/kg.
Consider `Cc1cc(-c2ccc(F)cc2)cc(C(=O)O)c1O`, for which the ED50 stood at 60 mg/kg.
Compound `CCCCOC(=O)Oc1ccc(-c2ccc(F)cc2F)cc1C(=O)O` gave an ED50 of 12 mg/kg.
Same read-out and setting: in the case of `CCOC(=O)Oc1ccc(-c2ccc(F)cc2F)cc1C(=O)O` it was 30 mg/kg; in that of `O=C(O)c1cc(-c2ccccc2)cc(F)c1O`, 110 mg/kg; in that of `O=C(O)c1cc(-c2c(F)c(F)c(F)c(F)c2F)ccc1O`, 20 mg/kg.
The compound `O=C(O)c1cc(-c2ccc(F)cc2F)ccc1O` [DIFLUNISAL] registered an ED50 of 9.8 mg/kg.
Still for that read-out and setting: in the case of `O=C(O)c1cccc(-c2ccccc2)c1O` it was 130 mg/kg; in that of `O=C(O)c1cc(-c2ccc(I)cc2)ccc1O`, 120 mg/kg; in that of `CC(=O)Oc1ccc(-c2ccc(F)cc2F)cc1C(=O)O`, 27 mg/kg.
The same measure, in the same setting: the value for `O=C(O)c1cc(-c2ccc(F)cc2)ccc1O` was 14 mg/kg.
As to `CC(=O)Oc1cc(C(F)(F)F)ccc1C(=O)O` [TRIFLUSAL], the ED50 was 155 mg/kg.
Consider `CC(=O)Oc1ccc(-c2ccc(F)cc2)cc1C(=O)O` [FLUFENISAL], for which the ED50 was found to be 24 mg/kg.
On the same count and under the same terms, the value for `O=C(O)c1cc(-c2cccc(F)c2)ccc1O` was 40 mg/kg; that for `O=C(O)c1ccc(F)cc1O` was 400 mg/kg.
For `CC(=O)Oc1ccc(-c2ccccc2)cc1C(=O)O`, the ED50 was found to be 170 mg/kg.
Turning to `O=C(O)c1cc(-c2ccc(C(F)(F)F)cc2)ccc1O`, the ED50 was determined as 50 mg/kg.
Take `CCCCOC(=O)Oc1ccc(-c2ccc(F)cc2)cc1C(=O)O`: the ED50 turned out to be 25 mg/kg.
Consider `CC(=O)Oc1c(F)cccc1C(=O)O`, for which the ED50 came out at 281 mg/kg.
As to `O=C(O)c1cc(-c2ccccc2)ccc1O`, the ED50 was found to be 54 mg/kg.
The compound `O=C(O)c1cccc(F)c1O` gave an ED50 of 90 mg/kg.
For the compound `Cc1cc(F)ccc1-c1ccc(O)c(C(=O)O)c1`, the ED50 turned out to be 76 mg/kg.

Another data set concerns Rattus norvegicus. The data set can be described thus: Antipyretic activity in po dosed rat. In kind it is functional.
Conditions: not given
`CC1=C(CC(=O)O)c2cc(F)ccc2/C1=C\c1ccc([S+](C)[O-])cc1` (centres undefined) [SULINDAC] had an ED50 of 2.9 mg/kg.
Take `CC(=O)Oc1ccccc1C(=O)O` [ASPIRIN]: the ED50 worked out at 40 mg/kg.
`O=C(O)c1cc(-c2ccc(F)cc2F)ccc1O` [DIFLUNISAL] displayed an ED50 of 27.8 mg/kg.
Compound `CC(=O)Oc1ccc(-c2ccc(F)cc2)cc1C(=O)O` [FLUFENISAL] returned an ED50 of 160 mg/kg.
`CC(C)Cc1ccc(C(C)C(=O)O)cc1` (centres undefined) [IBUPROFEN] had an ED50 of 5.9 mg/kg.
As to `COc1ccc2c(c1)c(CC(=O)O)c(C)n2C(=O)c1ccc(Cl)cc1` [INDOMETHACIN], the ED50 stood at 1.8 mg/kg.
